According to ChEMBL document CHEMBL2040711, “Synthesis, characterization and antimicrobial studies of some new quinoline incorporated benzimidazole derivatives” (2012):

Experiments:
Type in all cases: functional
Conditions in all cases: read-out: DIZ
[1] = test system: Xanthomonas sp.; experiment: Antibacterial activity against Xanthomonas sp. at 12.5 ug/ml after 24 to 48 hrs by well plate diffusion method
Method in brief: (§1)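 Agar well diffusion: 15-20 mL agar per dish, plates dried 1 h at 37 ± 2 °C in laminar flow, then seeded. Wells cut with an agar punch, each loaded with compound dissolved in DMSO (6.25 or 12.5 μg/mL). DMSO solvent control, ciprofloxacin standard. Plates in triplicate, incubated 37 ± 2 °C for 24–48 h. Inhibition zone diameter read in mm, with SD.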

[2] = test system: Aspergillus terreus; experiment: Antifungal activity against Aspergillus terreus at 12.5 ug/ml after 72 hrs by well plate method
Method in brief: (§2)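 Sabouraud agar: peptone 10 g, glucose 40 g, agar 20 g per litre water, pH 5.7. Spore suspension made from a loopful of fungus in 3 mL normal saline and lawned on 20 mL agar per dish. Excess decanted, plates dried 1 h at 37 °C. Wells punched and loaded with compound in DMSO (6.25 or 12.5 μg/mL). DMSO control. Triplicate plates held at 25 °C for 72 h. Inhibition zone diameter measured. A. terreus strain NCIM 1325.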

[3] = test system: Escherichia coli; experiment: Antibacterial activity against Escherichia coli at 6.25 ug/ml after 24 to 48 hrs by well plate diffusion method; method in brief: as §1
[4] = test system: Aspergillus flavus; experiment: Antifungal activity against Aspergillus flavus at 6.25 ug/ml after 72 hrs by well plate method
[5] = test system: Salmonella sp.; experiment: Antibacterial activity against Salmonella sp. at 12.5 ug/ml after 24 to 48 hrs by well plate diffusion method; method in brief: as §1
[6] = test system: Salmonella sp.; experiment: Antibacterial activity against Salmonella sp. at 6.25 ug/ml after 24 to 48 hrs by well plate diffusion method; method in brief: as §1
[7] = test system: Xanthomonas sp.; experiment: Antibacterial activity against Xanthomonas sp. at 6.25 ug/ml after 24 to 48 hrs by well plate diffusion method; method in brief: as §1
[8] = test system: Aspergillus terreus; experiment: Antifungal activity against Aspergillus terreus at 6.25 ug/ml after 72 hrs by well plate method; method in brief: as §2
[9] = test system: Staphylococcus aureus; experiment: Antibacterial activity against Staphylococcus aureus at 6.25 ug/ml after 24 to 48 hrs by well plate diffusion method; method in brief: as §1
[10] = test system: Penicillium sp.; experiment: Antifungal activity against Penicillium sp. at 6.25 ug/ml after 72 hrs by well plate method
[11] = test system: Staphylococcus aureus; experiment: Antibacterial activity against Staphylococcus aureus at 12.5 ug/ml after 24 to 48 hrs by well plate diffusion method; method in brief: as §1
[12] = test system: Aspergillus niger; experiment: Antifungal activity against Aspergillus niger at 6.25 ug/ml after 72 hrs by well plate method
[13] = test system: Penicillium sp.; experiment: Antifungal activity against Penicillium sp. at 12.5 ug/ml after 72 hrs by well plate method
[14] = test system: Aspergillus flavus; experiment: Antifungal activity against Aspergillus flavus at 12.5 ug/ml after 72 hrs by well plate method
[15] = test system: Escherichia coli; experiment: Antibacterial activity against Escherichia coli at 12.5 ug/ml after 24 to 48 hrs by well plate diffusion method; method in brief: as §1
[16] = test system: Aspergillus niger; experiment: Antifungal activity against Aspergillus niger at 12.5 ug/ml after 72 hrs by well plate method

SMILES | zone of inhibition at 12.5 µg/mL [1] | zone of inhibition at 12.5 µg/mL [2] | zone of inhibition at 6.25 µg/mL [3] | zone of inhibition at 6.25 µg/mL [4] | zone of inhibition at 12.5 µg/mL [5] | zone of inhibition at 6.25 µg/mL [6] | zone of inhibition at 6.25 µg/mL [7] | zone of inhibition at 6.25 µg/mL [8] | zone of inhibition at 6.25 µg/mL [9] | zone of inhibition at 6.25 µg/mL [10] | zone of inhibition at 12.5 µg/mL [11] | zone of inhibition at 6.25 µg/mL [12] | zone of inhibition at 12.5 µg/mL [13] | zone of inhibition at 12.5 µg/mL [14] | zone of inhibition at 12.5 µg/mL [15] | zone of inhibition at 12.5 µg/mL [16]
Fc1ccc(-c2cc(-c3nc4cc(Cl)c(Cl)cc4[nH]3)c3cc(Cl)ccc3n2)cc1 | 16 mm | 10 mm | 12 mm | 13 mm | 28 mm | 20 mm | 14 mm | 9 mm | 10 mm | 12 mm | 12 mm | 12 mm | 19 mm | 13 mm | 17 mm | 12 mm
Fc1ccc(-c2cc(-c3nc4ccccc4[nH]3)c3cc(F)ccc3n2)cc1 | 14 mm | 9 mm | 10 mm | – | 15 mm | 15 mm | 14 mm | 9 mm | 14 mm | 12 mm | 15 mm | 10 mm | 12 mm | 10 mm | 15 mm | 12 mm
Fc1ccc(-c2cc(-c3nc4ncccc4[nH]3)c3cc(F)ccc3n2)cc1 | 16 mm | 15 mm | – | 11 mm | 13 mm | 13 mm | 15 mm | 10 mm | 12 mm | 14 mm | 12 mm | 11 mm | 15 mm | 14 mm | 13 mm | 13 mm
Fc1ccc(-c2cc(-c3nc4cc(Cl)c(Cl)cc4[nH]3)c3cc(F)ccc3n2)cc1 | 16 mm | 9 mm | – | 12 mm | 12 mm | 9 mm | 12 mm | – | 14 mm | – | 15 mm | 10 mm | 12 mm | 15 mm | 12 mm | 13 mm
Fc1ccc(-c2cc(-c3nc4ccccc4[nH]3)c3ccccc3n2)cc1 | 12 mm | 14 mm | 11 mm | 11 mm | 15 mm | 9 mm | 11 mm | 12 mm | 12 mm | 15 mm | 13 mm | 11 mm | 17 mm | 12 mm | 16 mm | 12 mm
